Laboratory results from ChEMBL document CHEMBL4828761, “Development and crystallography-aided SAR studies of multifunctional BuChE inhibitors and 5-HT6R antagonists with β-amyloid anti-aggregation properties” (Eur J Med Chem, 2021).
The source made the active and inactive calls. No cut-off for these calls is given here.

Experiments:
[1] = target: Acetylcholinesterase (Electrophorus electricus, UniProt O42275); assay: Inhibition of electric eel AchE using ATC as substrate preincubated with enzyme for 5 mins followed by substrate addition for 5 mins by Ellman's method
Procedure, shortened: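 Electric eel AChE at 0.384 U/mL final, with DTNB in 0.1 M phosphate pH 8.0. […] ATC solution (0.00375 M) added; A412 after 5 min. Run in triplicate; IC50 by nonlinear regression of residual activity versus concentration.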

[2] = target: Cholinesterase (Equus caballus, UniProt P81908); assay: Inhibition of equine serum BuChE using BTC as substrate preincubated with enzyme for 5 mins followed by substrate addition for 5 mins by Ellman's method; type: cell-free
[3] = target: Amyloid-beta precursor protein (Homo sapiens) (UniProt P05067); assay: Inhibition of amyloid beta (1 to 42) (unknown origin) self aggregation at 10 uM incubated for 24 to 48 hrs by Thioflavin-T based fluorometric assay; conditions: time lower […], time upper 48.0 hrs
[4] = target: 5-hydroxytryptamine receptor 6 (Homo sapiens, UniProt P50406); assay: Displacement of [3H]LSD from human 5HT6 receptor expressed in CHO-K1 membrane incubated for 60 mins by solid scintillation counting analysis; type: cell membranes
[5] = target: T1, Cholinesterase (Homo sapiens, UniProt P06276); assay: Inhibition of BuChE in human plasma using BTC as substrate at 10 uM preincubated with enzyme for 5 mins followed by substrate addition for 5 mins by Ellman's method relative to control; type: cell-free; conditions: time 10.0 min
Procedure, shortened: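 Human plasma BuChE at 0.384 U/mL final, with DTNB in 0.1 M phosphate buffer pH 8.0. Compound at 10 µM screened, preincubated 5 min at 36 °C.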

[6] = target: Amyloid-beta precursor protein (Homo sapiens) (UniProt P05067); assay: Inhibition of self-induced aggregation of amyloid beta (1 to 42) (unknown origin) expressed in Escherichia coli BL21(DE3) at 10 uM incubated for 60 mins by fluorescence based analysis
[7] = target: T1, Cholinesterase; assay: Inhibition of BuChE in human plasma using BTC as substrate preincubated with enzyme for 5 mins followed by substrate addition for 5 mins by Ellman's method; type: cell-free
Procedure, shortened: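 Human plasma BuChE at 0.384 U/mL final, with DTNB in 0.1 M phosphate pH 8.0. […] BTC solution (0.00375 M) added; A412 after 5 min. Run in triplicate; IC50 from nonlinear regression of residual activity versus concentration.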

[8] = Metabolic stability in mouse liver microsomes assessed as parent compound remaining at 50 microM preincubated for 5 mins followed by incubation with NADPH regenerating system for 120 mins by UPLC-MS analysis; type: ADME, Microsome; conditions: time 125 min, read-out: Stability
Procedure, shortened: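 Mouse liver microsomes 1 mg/mL in 0.1 M Tris-HCl pH 7.4 with 50 μM compound, preincubated 5 min at 37 °C, then started with NADPH regeneration system; stopped after 120 min at 37 °C with cold methanol, centrifuged, supernatant analysed by UPLC-MS for remaining parent and metabolites. Verapamil served as reference.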

[9] = Cytotoxicity against human HepG2 cells assessed as non-toxic concentration incubated for 72 hrs by MTS assay; type: cell-based; conditions: read-out: MNCC
Procedure, shortened: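 HepG2 cells grown in MEM with 2 mM glutamine, 1% NEAA, 10% FBS at 37 °C, 5% CO2. Compounds tested in quadruplicate at 0.1, 1, 10 and 100 μM for 72 h; viability read by MTS (CellTiter 96 AQueous) assay. Doxorubicin 1 μM and CCCP 10 μM served as positive controls.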

[10] = target: Cholinesterase (Equus caballus) (UniProt P81908); assay: Reversible inhibition of equine serum BuChE using BTC as substrate at 10XIC50 preincubated with 100-fold diluted enzyme for 120 mins followed by substrate addition and measured after 5 mins by 100-fold dilution assay; type: cell-free; conditions: time 125.0 min
Procedure, shortened: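 Equine BuChE preincubated with inhibitor at 100-fold the final enzyme concentration for 30, 60 or 120 min at 25 °C. Then diluted 100-fold into 0.1 M phosphate pH 8 with DTNB. BTC (0.00375 M) added; A412 read after 5 min. Activity recovery compared with enzyme/vehicle blanks; two independent experiments, each in quadruplicate.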

[11] = Half life in CD-1 mouse brain at 3 mg/kg, iv measured for 480 mins by LC-ESI-MS/MS analysis; type: ADME, organism-based
Procedure, shortened: (§1)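 Adult male CD-1 mice (20–25 g), dosed in saline i.v. 3 mg/kg or intragastrically 30 mg/kg; 6 animals per time point. Under i.p. ketamine/xylazine anaesthesia, blood collected after decapitation into heparinized tubes, plasma separated; brain homogenized in pH 7.4 phosphate buffer (1:2.5). Acetonitrile precipitation with internal standard, LC/ESI-MS/MS on C18 with formic acid eluents; non-compartmental parameters.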

[12] = MRT in CD-1 mouse plasma at 30 mg/kg, po measured for 480 mins by LC-ESI-MS/MS analysis; type: ADME, organism-based; procedure, shortened: as §1
[13] = Cmax in CD-1 mouse plasma at 30 mg/kg, po measured for 480 mins by LC-ESI-MS/MS analysis; type: ADME, organism-based; parameters: route oral, dose 30 mg/kg, time 480 min; procedure, shortened: as §1
[14] = AUC (0 to t) in CD-1 mouse plasma at 3 mg/kg, iv measured for 480 mins by LC-ESI-MS/MS analysis; type: ADME, organism-based; parameters: dose 3 mg/kg, time 480 min; procedure, shortened: as §1
[15] = AUC (0 to t) in CD-1 mouse brain at 3 mg/kg, iv measured for 480 mins by LC-ESI-MS/MS analysis; type: ADME, organism-based; conditions: in vivo, 8 h; procedure, shortened: as §1
[16] = Cmax in CD-1 mouse brain at 30 mg/kg, po measured for 480 mins by LC-ESI-MS/MS analysis; type: ADME, organism-based; parameters: route oral, dose 30 mg/kg, time 480 min; procedure, shortened: as §1
[17] = MRT in CD-1 mouse brain at 30 mg/kg, po measured for 480 mins by LC-ESI-MS/MS analysis; type: ADME, organism-based; procedure, shortened: as §1
[18] = AUC (0 to t) in CD-1 mouse brain at 30 mg/kg, po measured for 480 mins by LC-ESI-MS/MS analysis; type: ADME, organism-based; conditions: in vivo, 8 h; procedure, shortened: as §1
[19] = MRT in CD-1 mouse brain at 3 mg/kg, iv measured for 480 mins by LC-ESI-MS/MS analysis; type: ADME, organism-based; procedure, shortened: as §1
[20] = Initial drug concentration in CD-1 mouse brain at 3 mg/kg, iv by LC-ESI-MS/MS analysis; type: ADME, organism-based; procedure, shortened: as §1
[21] = MRT in CD-1 mouse plasma at 3 mg/kg, iv measured for 480 mins by LC-ESI-MS/MS analysis; type: ADME, organism-based; conditions: in vivo, 8 h; procedure, shortened: as §1
[22] = Half life in CD-1 mouse plasma at 3 mg/kg, iv measured for 480 mins by LC-ESI-MS/MS analysis; type: ADME, organism-based; procedure, shortened: as §1
[23] = AUC (0 to t) in CD-1 mouse plasma at 30 mg/kg, po measured for 480 mins by LC-ESI-MS/MS analysis; type: ADME, organism-based; parameters: time 480 min, dose 30 mg/kg; procedure, shortened: as §1
[24] = Initial plasma concentration in CD-1 mouse at 3 mg/kg, iv by LC-ESI-MS/MS analysis; type: ADME, organism-based; procedure, shortened: as §1
[25] = Apparent oral clearance in CD-1 mouse at 30 mg/kg measured for 480 mins by LC-ESI-MS/MS analysis; type: ADME, organism-based; conditions: in vivo; procedure, shortened: as §1
[26] = Oral bioavailability in CD-1 mouse at 30 mg/kg measured for 480 mins by LC-ESI-MS/MS analysis; type: ADME, organism-based; conditions: in vivo; procedure, shortened: as §1
[27] = Half life in CD-1 mouse brain at 30 mg/kg, po measured for 480 mins by LC-ESI-MS/MS analysis; type: ADME, organism-based; procedure, shortened: as §1
[28] = Apparent oral volume of distribution at steady state in CD-1 mouse at 30 mg/kg measured for 480 mins by LC-ESI-MS/MS analysis; type: ADME, organism-based; conditions: in vivo; procedure, shortened: as §1
[29] = Ratio of drug level in brain to plasma in CD-1 mouse at 30 mg/kg, po by LC-ESI-MS/MS analysis; type: ADME, organism-based; conditions: read-out: BPR; procedure, shortened: as §1
[30] = Half life in CD-1 mouse plasma at 30 mg/kg, po measured for 480 mins by LC-ESI-MS/MS analysis; type: ADME, organism-based; procedure, shortened: as §1
[31] = Tmax in CD-1 mouse plasma at 30 mg/kg, po measured for 480 mins by LC-ESI-MS/MS analysis; type: ADME, organism-based; procedure, shortened: as §1
[32] = Ratio of drug level in brain to plasma in CD-1 mouse at 3 mg/kg, iv by LC-ESI-MS/MS analysis; type: ADME, organism-based; conditions: read-out: BPR; procedure, shortened: as §1
[33] = Tmax in CD-1 mouse brain at 30 mg/kg, po measured for 480 mins by LC-ESI-MS/MS analysis; type: ADME, organism-based; procedure, shortened: as §1

5-hydroxytryptamine receptor 6, sequence (P50406 whole entry): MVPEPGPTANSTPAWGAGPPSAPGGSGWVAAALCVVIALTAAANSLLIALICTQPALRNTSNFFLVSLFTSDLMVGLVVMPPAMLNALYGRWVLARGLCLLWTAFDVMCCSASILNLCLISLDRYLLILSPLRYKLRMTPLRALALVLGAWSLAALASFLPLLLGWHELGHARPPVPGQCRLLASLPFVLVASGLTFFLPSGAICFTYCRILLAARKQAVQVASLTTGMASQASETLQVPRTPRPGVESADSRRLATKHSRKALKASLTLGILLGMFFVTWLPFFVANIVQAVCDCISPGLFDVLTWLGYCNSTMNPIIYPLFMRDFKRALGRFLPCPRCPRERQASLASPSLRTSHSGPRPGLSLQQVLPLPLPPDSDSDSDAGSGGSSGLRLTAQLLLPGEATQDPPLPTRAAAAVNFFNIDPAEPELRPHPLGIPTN
Cholinesterase (Equus caballus, UniProt P81908), sequence (P81908 whole entry): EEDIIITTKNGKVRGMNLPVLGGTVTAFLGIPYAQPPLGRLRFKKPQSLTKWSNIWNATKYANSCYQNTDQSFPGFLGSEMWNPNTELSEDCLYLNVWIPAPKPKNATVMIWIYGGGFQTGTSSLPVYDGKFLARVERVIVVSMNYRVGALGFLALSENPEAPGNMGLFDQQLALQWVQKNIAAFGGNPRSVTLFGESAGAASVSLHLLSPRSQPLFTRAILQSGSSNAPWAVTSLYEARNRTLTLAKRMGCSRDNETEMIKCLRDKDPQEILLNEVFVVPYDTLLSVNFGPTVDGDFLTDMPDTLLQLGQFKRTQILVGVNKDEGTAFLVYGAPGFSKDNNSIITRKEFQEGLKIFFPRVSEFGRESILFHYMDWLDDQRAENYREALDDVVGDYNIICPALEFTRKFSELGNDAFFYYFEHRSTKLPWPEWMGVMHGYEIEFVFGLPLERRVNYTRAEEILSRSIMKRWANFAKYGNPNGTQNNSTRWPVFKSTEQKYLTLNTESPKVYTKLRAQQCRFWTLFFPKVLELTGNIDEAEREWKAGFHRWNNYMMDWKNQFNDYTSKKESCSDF
Acetylcholinesterase, sequence (O42275 whole entry): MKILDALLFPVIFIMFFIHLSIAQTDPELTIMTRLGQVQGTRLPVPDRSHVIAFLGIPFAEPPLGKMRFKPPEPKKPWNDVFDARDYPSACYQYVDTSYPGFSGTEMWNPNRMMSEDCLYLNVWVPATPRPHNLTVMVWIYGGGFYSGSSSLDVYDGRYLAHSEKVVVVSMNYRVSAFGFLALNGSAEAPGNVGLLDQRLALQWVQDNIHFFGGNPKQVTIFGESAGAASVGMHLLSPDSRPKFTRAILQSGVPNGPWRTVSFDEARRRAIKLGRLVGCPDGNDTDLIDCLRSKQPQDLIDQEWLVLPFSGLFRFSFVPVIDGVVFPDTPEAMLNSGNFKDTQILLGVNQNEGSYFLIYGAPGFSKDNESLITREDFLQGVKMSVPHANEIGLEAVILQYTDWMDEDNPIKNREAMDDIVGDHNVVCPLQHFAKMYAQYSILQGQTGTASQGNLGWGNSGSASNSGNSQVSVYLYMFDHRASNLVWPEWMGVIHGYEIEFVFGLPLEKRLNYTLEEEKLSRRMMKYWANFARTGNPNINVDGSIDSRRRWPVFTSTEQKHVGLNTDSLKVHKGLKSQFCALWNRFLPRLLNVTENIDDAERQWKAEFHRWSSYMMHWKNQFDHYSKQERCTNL
Amyloid-beta precursor protein (Homo sapiens), sequence (P05067 whole entry): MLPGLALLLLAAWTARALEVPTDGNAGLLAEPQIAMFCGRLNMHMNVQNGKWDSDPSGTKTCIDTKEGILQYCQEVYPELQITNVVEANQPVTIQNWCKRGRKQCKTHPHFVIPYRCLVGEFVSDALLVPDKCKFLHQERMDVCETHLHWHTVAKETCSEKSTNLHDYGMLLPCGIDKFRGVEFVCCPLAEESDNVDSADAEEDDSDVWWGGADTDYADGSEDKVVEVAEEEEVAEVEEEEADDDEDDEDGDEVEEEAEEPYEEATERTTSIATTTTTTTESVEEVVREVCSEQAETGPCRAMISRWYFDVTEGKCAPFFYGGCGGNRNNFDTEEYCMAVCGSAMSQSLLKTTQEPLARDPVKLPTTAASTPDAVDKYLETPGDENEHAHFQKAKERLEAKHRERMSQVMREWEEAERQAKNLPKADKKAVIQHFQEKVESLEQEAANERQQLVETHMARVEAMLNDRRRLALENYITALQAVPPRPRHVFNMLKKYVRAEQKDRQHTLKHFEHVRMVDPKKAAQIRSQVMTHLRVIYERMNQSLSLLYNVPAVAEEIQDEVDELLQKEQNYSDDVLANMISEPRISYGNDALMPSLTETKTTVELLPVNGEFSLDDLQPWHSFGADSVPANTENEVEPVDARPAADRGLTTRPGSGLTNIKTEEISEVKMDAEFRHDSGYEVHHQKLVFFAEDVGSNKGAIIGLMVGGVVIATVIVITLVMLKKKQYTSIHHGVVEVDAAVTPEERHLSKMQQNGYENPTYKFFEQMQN
T1 sequence (P06276 whole entry): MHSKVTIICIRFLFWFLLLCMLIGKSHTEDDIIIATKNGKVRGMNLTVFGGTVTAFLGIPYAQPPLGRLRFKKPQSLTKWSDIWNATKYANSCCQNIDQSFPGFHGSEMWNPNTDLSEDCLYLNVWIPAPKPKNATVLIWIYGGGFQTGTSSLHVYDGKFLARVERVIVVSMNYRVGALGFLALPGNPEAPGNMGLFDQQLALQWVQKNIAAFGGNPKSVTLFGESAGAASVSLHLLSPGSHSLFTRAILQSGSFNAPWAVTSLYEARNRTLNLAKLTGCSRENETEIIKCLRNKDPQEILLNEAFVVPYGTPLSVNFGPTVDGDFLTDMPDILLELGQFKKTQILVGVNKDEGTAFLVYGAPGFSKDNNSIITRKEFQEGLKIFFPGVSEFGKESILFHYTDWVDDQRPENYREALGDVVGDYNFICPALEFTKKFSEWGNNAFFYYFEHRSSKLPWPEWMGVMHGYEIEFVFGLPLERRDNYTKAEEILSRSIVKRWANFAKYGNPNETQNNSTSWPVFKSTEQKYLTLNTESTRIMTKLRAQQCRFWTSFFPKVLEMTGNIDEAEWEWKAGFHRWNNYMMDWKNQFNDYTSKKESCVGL
Cholinesterase (Equus caballus), sequence (P81908 whole entry): as the sequence (P81908 whole entry) above

O=C1Cc2c(OCCNCc3ccccc3)cccc2N1Cc1ccccc1
IC50 [1]: 1710 nM | IC50 [2]: 4430 nM | inhibition [3]: 42.4% | Ki [4]: 55 nM | inhibition [5]: < 50%

Cc1cccc(CNCCOc2cccc3c2[nH]c(=O)n3Cc2ccccc2)c1
IC50 [1]: 1800 nM | IC50 [2]: 1500 nM | inhibition [3]: 64.3% | Ki [4]: 207 nM | inhibition [5]: < 50%

O=c1[nH]c2c(OCCNCc3ccccc3)cccc2n1Cc1ccccc1
IC50 [1]: 1080 nM | IC50 [2]: 1840 nM | inhibition [3]: 32.9% | Ki [4]: 144 nM | inhibition [5]: < 50%

O=S(=O)(c1ccccc1)n1ccc2c(N3CCN(CCCCCCNc4c5c(nc6ccccc46)CCCC5)CC3)cccc21
inhibition [6]: 30%

O=S(=O)(c1ccccc1)n1ccc2c(OCCNCc3ccccc3)cccc21
IC50 [7]: 1610 nM | remaining at 2 h, 50 µM [8]: 57% | IC50 [2]: 473 nM | MNTC at 72 h [9]: ≤ 10000 nM

CC(C)(C)OC(=O)N1CCCC(CNCCOc2cccc3c2CCN3Cc2ccccc2)C1 (stereo not drawn)
IC50 [7]: 175 nM | IC50 [2]: 25.7 nM | inhibition [10]: Active | inhibition [3]: 79.7% | Ki [4]: 1080 nM | inhibition [5]: > 50%

O=S(=O)(c1ccccc1)n1ccc2c(OCCNCC3CCCCC3)cccc21
half-life [11]: 2.97 h | IC50 [7]: 551 nM | MRT [12]: 3.24 h | remaining at 2 h, 50 µM [8]: 59% | Cmax [13]: 532 ng/mL | AUC(0-t) at 8 h [14]: 627 ng·h/mL | AUCt [15]: 125194 ng·min/g | Cmax [16]: 2800 ng/mL | MRT [17]: 3.24 h | AUCt [18]: 734469 ng·min/g | MRT [19]: 2.83 h | C0 [20]: 404 ng/mL | MRT [21]: 3.18 h | half-life [22]: 5.53 h | AUC(0-t) at 8 h [23]: 1800 ng·h/mL | IC50 [2]: 89.9 nM | C0 [24]: 176 ng/mL | CL/F [25]: 189 mL/min/kg | bioavailability [26]: 28.7% | half-life [27]: 3 h | Vd/F [28]: 81.4 L/kg | Kp [29]: 6.79 | half-life [30]: 4.97 h | MNTC at 72 h [9]: ≤ 1000 nM | Tmax [31]: 1 h | Kp [32]: 3.33 | Tmax [33]: 1 h

CC(C)(C)OC(=O)N1CCCC(CNCCOc2cccc3c2ccn3Cc2ccccc2)C1 (stereo not drawn)
IC50 [7]: 115 nM | IC50 [2]: 11 nM | inhibition [10]: Active | inhibition [3]: 79.4% | Ki [4]: 369 nM | inhibition [5]: > 50%

CC(C)(C)OC(=O)N1CCCC(CNCCOc2cccc3c2ccn3S(=O)(=O)c2ccccc2)C1 (stereo not drawn)
IC50 [7]: 206 nM | remaining at 2 h, 50 µM [8]: 0% | IC50 [2]: 125 nM | MNTC at 72 h [9]: ≤ 1000 nM

Cc1cccc(CNCCOc2cccc3c2CC(=O)N3Cc2ccccc2)c1
IC50 [1]: 1280 nM | IC50 [2]: 1850 nM | inhibition [3]: 58.5% | Ki [4]: 53 nM | inhibition [5]: < 50%
